Test results published in ChEMBL document CHEMBL1131460, “2-substituted (2SR)-2-amino-2-((1SR,2SR)-2-carboxycycloprop-1-yl)glycines as potent and selective antagonists of group II metabotropic glutamate receptors. 2. Effects of aromatic substitution, pharmacological characterization, and bioavailability” (J Med Chem, 1998).
pIC50: −log10 of the molar value. Values belong to the compound of their own block, whether it stands above or below them.

What was measured:
[1] = Binding affinity for Group II Metabotropic glutamate receptor was measured using [3H]glutamate in rat forebrain membranes; type: cell membranes, Membrane
Outline: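 ACPD-sensitive [³H]glutamate binding to group II mGluRs in rat forebrain membranes, reported as IC50. Most values are single-point determinations; others are averages of two or three determinations. Values in parentheses are percent radioligand displacement at 1 μM.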

[2] = biological target: T1, Metabotropic glutamate receptor 2 (Homo sapiens, UniProt Q14416); test: Effect on 1S,3R-ACPD-induced inhibition of forskolin stimulated cyclic-AMP in RGT cells expressing human Metabotropic glutamate receptor 2; type: functional, cell-based
[3] = biological target: T2, Metabotropic glutamate receptor 3 (Homo sapiens, UniProt Q14832); test: Effect on 1S,3R-ACPD-induced inhibition of forskolin stimulated cyclic-AMP in RGT cells expressing human Metabotropic glutamate receptor 3; type: functional, cell-based
[4] = biological target: T1, Metabotropic glutamate receptor 2; test: Compound was tested its ability to block 1S,3R-ACPD-induced inhibition of forskolin stimulated cyclic-AMP in RGT cells transfected with human Metabotropic glutamate receptor 2; Agonist; type: functional, cell-based
Outline: (§1)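 RGT cells transfected with human mGluR2 or mGluR3 were used. Forskolin-stimulated cyclic AMP was inhibited by (1S,3R)-ACPD, and compounds were tested for antagonism of this inhibition, giving IC50.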

[5] = biological target: T2, Metabotropic glutamate receptor 3; test: Compound was tested its ability to block 1S,3R-ACPD-induced inhibition of forskolin stimulated cyclic-AMP in RGT cells transfected with human Metabotropic glutamate receptor 3; Agonist; type: functional, cell-based; outline: as §1

T1 sequence (Q14416 whole entry): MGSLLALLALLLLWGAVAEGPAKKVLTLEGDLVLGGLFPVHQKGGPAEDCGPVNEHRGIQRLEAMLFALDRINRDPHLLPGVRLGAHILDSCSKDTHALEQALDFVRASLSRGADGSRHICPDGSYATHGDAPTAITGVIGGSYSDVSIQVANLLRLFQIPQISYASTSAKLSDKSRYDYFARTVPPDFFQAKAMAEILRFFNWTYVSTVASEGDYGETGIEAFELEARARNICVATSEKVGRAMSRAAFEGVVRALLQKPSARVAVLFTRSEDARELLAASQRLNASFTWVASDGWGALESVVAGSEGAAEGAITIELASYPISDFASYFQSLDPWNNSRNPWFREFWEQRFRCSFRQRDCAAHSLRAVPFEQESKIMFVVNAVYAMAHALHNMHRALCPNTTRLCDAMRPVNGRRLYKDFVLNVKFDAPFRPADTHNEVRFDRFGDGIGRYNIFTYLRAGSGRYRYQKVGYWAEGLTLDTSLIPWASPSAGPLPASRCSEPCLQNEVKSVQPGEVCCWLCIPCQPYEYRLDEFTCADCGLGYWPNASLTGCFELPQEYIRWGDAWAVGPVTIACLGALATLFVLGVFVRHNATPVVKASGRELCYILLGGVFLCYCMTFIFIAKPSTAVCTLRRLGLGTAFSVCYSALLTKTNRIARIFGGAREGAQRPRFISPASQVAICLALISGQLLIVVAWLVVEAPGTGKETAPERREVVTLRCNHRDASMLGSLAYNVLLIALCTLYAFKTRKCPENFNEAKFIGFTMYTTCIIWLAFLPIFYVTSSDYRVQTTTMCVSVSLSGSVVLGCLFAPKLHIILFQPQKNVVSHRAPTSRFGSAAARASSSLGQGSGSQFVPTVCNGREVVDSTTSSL
T2 sequence (Q14832 whole entry): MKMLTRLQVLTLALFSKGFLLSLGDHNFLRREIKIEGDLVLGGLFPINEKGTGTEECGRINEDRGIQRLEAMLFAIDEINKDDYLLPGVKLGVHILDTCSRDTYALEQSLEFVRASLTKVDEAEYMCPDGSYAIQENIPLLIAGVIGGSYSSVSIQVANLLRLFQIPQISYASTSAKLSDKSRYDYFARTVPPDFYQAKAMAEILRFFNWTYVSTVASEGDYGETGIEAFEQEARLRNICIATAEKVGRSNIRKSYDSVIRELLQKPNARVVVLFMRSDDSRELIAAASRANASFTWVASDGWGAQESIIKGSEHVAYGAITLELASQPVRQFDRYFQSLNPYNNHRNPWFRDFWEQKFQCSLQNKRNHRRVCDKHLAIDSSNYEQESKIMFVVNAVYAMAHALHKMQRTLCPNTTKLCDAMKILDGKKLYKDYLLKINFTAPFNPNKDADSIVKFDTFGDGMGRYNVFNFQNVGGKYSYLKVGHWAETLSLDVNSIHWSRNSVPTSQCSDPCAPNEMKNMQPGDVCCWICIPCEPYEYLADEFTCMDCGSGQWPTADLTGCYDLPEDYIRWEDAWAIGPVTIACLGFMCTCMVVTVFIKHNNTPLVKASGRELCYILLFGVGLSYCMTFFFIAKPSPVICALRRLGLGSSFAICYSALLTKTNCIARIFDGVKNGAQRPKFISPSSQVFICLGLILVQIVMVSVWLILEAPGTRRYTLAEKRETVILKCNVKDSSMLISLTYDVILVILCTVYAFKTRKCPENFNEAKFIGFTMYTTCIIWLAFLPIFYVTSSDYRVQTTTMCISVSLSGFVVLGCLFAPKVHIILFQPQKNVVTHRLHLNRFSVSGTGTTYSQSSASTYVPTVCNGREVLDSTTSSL

pIC50 [1]: 6.80
SMILES: N[C@@](CCc1cccc(F)c1)(C(=O)O)C1C[C@@H]1C(=O)O (some centres undefined)

pIC50 [1]: 7.00 | pIC50 [2]: 6.74 | pIC50 [3]: 6.74
SMILES: N[C@@](CCc1cccc(Cl)c1)(C(=O)O)C1C[C@@H]1C(=O)O (some centres undefined)

pIC50 [1]: 7.05
SMILES: Cc1cccc(CC[C@](N)(C(=O)O)C2C[C@@H]2C(=O)O)c1 (stereo in doubt; 104)

pIC50 [1]: 7.46 | pIC50 [2]: 6.66 | pIC50 [3]: 6.77
SMILES: N[C@](CC(c1ccccc1)c1ccccc1)(C(=O)O)[C@H]1C[C@@H]1C(=O)O

pIC50 [1]: 6.82 | pIC50 [2]: 6.00 | pIC50 [3]: 6.59
SMILES: N[C@@](CCc1cccc(O)c1)(C(=O)O)C1C[C@@H]1C(=O)O (some centres undefined)

pIC50 [1]: 7.54
SMILES: N[C@@](CCc1cc(Cl)cc(Cl)c1)(C(=O)O)C1C[C@@H]1C(=O)O (some centres undefined)

pIC50 [1]: 6.89
SMILES: N[C@@](CCc1cccc(F)c1F)(C(=O)O)C1C[C@@H]1C(=O)O (some centres undefined)

pIC50 [1]: 6.77
SMILES: COc1ccc(OC)c(CC[C@](N)(C(=O)O)C2C[C@@H]2C(=O)O)c1 (some centres undefined)

pIC50 [1]: 7.16
SMILES: N[C@@](CCc1cccc(Br)c1)(C(=O)O)C1C[C@@H]1C(=O)O (some centres undefined)

pIC50 [1]: 6.32
SMILES: N[C@@](CCc1ccccc1C(F)(F)F)(C(=O)O)C1C[C@@H]1C(=O)O (some centres undefined)

pIC50 [1]: 6.24
SMILES: CCCc1cccc(CC[C@](N)(C(=O)O)C2C[C@@H]2C(=O)O)c1 (some centres undefined)

pIC50 [1]: 6.23
SMILES: Cc1ccc(CC[C@](N)(C(=O)O)C2C[C@@H]2C(=O)O)cc1 (some centres undefined)

pIC50 [1]: < 5.00
SMILES: CC(C)(C)c1cccc(CC[C@](N)(C(=O)O)C2C[C@@H]2C(=O)O)c1 (some centres undefined)

pIC50 [1]: 7.92
SMILES: Cc1cccc(CC[C@](N)(C(=O)O)C2C[C@@H]2C(=O)O)c1 (stereo in doubt; 180)

pIC50 [1]: 6.96
SMILES: COc1cc(CC[C@](N)(C(=O)O)C2C[C@@H]2C(=O)O)cc(OC)c1 (some centres undefined)

pIC50 [1]: 7.66 | pIC50 [2]: 6.74 | pIC50 [3]: 6.68
SMILES: N[C@@](CCc1ccc(F)cc1)(C(=O)O)C1C[C@@H]1C(=O)O (some centres undefined)

pIC50 [1]: 6.39
SMILES: CSc1cccc(CC[C@](N)(C(=O)O)C2C[C@@H]2C(=O)O)c1 (some centres undefined)

pIC50 [1]: 6.39
SMILES: N[C@@](CCc1ccc(Cl)cc1)(C(=O)O)C1C[C@@H]1C(=O)O (some centres undefined)

The remaining lines, values behind:

SMILES: COc1ccc(CC[C@](N)(C(=O)O)C2C[C@@H]2C(=O)O)cc1 (some centres undefined)
pIC50 [1]: 5.85

SMILES: N[C@@](CCc1ccccc1Cl)(C(=O)O)C1C[C@@H]1C(=O)O (some centres undefined)
pIC50 [1]: 6.59

SMILES: N[C@](CC1c2ccccc2Oc2ccccc21)(C(=O)O)C1C[C@H]1C(=O)O (stereo in doubt; 173)
pIC50 [1]: 6.07

SMILES: N[C@@](CCc1ccccc1F)(C(=O)O)C1C[C@@H]1C(=O)O (some centres undefined)
pIC50 [1]: 6.51

SMILES: N[C@@](CCc1cccc(Oc2ccccc2)c1)(C(=O)O)C1C[C@@H]1C(=O)O (some centres undefined)
pIC50 [1]: 6.66

SMILES: N[C@@](CCc1c(F)c(F)c(F)c(F)c1F)(C(=O)O)C1C[C@@H]1C(=O)O (some centres undefined)
pIC50 [1]: 6.43

SMILES: N[C@@](CC(c1ccccc1)c1ccccc1)(C(=O)O)[C@H]1C[C@@H]1C(=O)O
pIC50 [1]: 5.70

SMILES: N[C@@](CCc1cccc(C2CCCC2)c1)(C(=O)O)C1C[C@@H]1C(=O)O (some centres undefined)
pIC50 [1]: < 5.00

SMILES: CS(=O)(=O)c1cccc(CC[C@](N)(C(=O)O)C2C[C@@H]2C(=O)O)c1 (some centres undefined) [listing 1 of 2 here]
pIC50 [1]: 5.62

SMILES: N[C@@](CCc1ccc(O)cc1)(C(=O)O)C1C[C@@H]1C(=O)O (some centres undefined)
pIC50 [1]: 6.52

SMILES: COc1cccc(CC[C@](N)(C(=O)O)C2C[C@@H]2C(=O)O)c1 (some centres undefined)
pIC50 [1]: 7.03 | pIC50 [2]: 6.37 | pIC50 [3]: 6.80

SMILES: Cc1ccccc1CC[C@](N)(C(=O)O)C1C[C@@H]1C(=O)O (some centres undefined)
pIC50 [1]: 6.24

SMILES: N[C@@](CCc1ccccc1O)(C(=O)O)C1C[C@@H]1C(=O)O (some centres undefined)
pIC50 [1]: 6.66

SMILES: N[C@@](CC1c2ccccc2Oc2ccccc21)(C(=O)O)[C@H]1C[C@@H]1C(=O)O
pIC50 [1]: 6.28

SMILES: N[C@@](CCc1ccc(Br)cc1)(C(=O)O)C1C[C@@H]1C(=O)O (some centres undefined)
pIC50 [1]: 6.17

SMILES: N[C@@](CCc1ccccc1Oc1ccccc1)(C(=O)O)C1C[C@@H]1C(=O)O (some centres undefined)
pIC50 [1]: 6.44

SMILES: NC(CC(c1ccccc1)c1ccccc1)(C(=O)O)[C@@H]1C[C@H]1C(=O)O (single isomer, unassigned)
Displacement ([1]; Membrane): 0%

SMILES: N[C@@](CCc1cccc(C(F)(F)F)c1)(C(=O)O)C1C[C@@H]1C(=O)O (some centres undefined)
pIC50 [1]: 6.85 | pIC50 [2]: 6.66 | pIC50 [3]: 6.38

SMILES: NC(CCc1cccc(C(=O)O)c1)(C(=O)O)[C@H]1C[C@@H]1C(=O)O (some centres undefined)
pIC50 [1]: 7.11 | pIC50 [2]: 5.74 | pIC50 [3]: 7.10

SMILES: N[C@@](CCc1ccc(F)cc1F)(C(=O)O)C1C[C@@H]1C(=O)O (some centres undefined)
pIC50 [1]: 7.20

SMILES: N[C@](CC1c2ccccc2Oc2ccccc21)(C(=O)O)C1C[C@H]1C(=O)O (stereo in doubt; 174)
pIC50 [1]: 5.38

SMILES: N[C@@](CCc1ccc(F)c(F)c1)(C(=O)O)C1C[C@@H]1C(=O)O (some centres undefined)
pIC50 [1]: 7.47

SMILES: CS(=O)(=O)c1cccc(CC[C@](N)(C(=O)O)C2C[C@@H]2C(=O)O)c1 (some centres undefined) [listing 2 of 2 here]
pIC50 [1]: 6.96 | pIC50 [2]: 6.72 | pIC50 [3]: 6.74

SMILES: N[C@@](CCc1c(Cl)cccc1Cl)(C(=O)O)C1C[C@@H]1C(=O)O (some centres undefined)
pIC50 [1]: 6.15

SMILES: Nc1cccc(CC[C@](N)(C(=O)O)C2C[C@@H]2C(=O)O)c1 (some centres undefined)
pIC50 [2]: 5.51 | pIC50 [3]: 6.70

SMILES: COc1cccc(CC[C@](N)(C(=O)O)C2C[C@@H]2C(=O)O)c1OC (some centres undefined)
pIC50 [1]: 5.31

SMILES: N[C@@](CCc1cc(F)ccc1F)(C(=O)O)C1C[C@@H]1C(=O)O (some centres undefined)
pIC50 [1]: 6.54

SMILES: N[C@@](CCc1ccc(Cl)cc1Cl)(C(=O)O)C1C[C@@H]1C(=O)O (some centres undefined)
pIC50 [1]: 6.66

SMILES: N[C@@](CCc1cccc(-c2ccccc2)c1)(C(=O)O)C1C[C@@H]1C(=O)O (some centres undefined)
pIC50 [1]: 6.29

SMILES: N[C@@](CCc1ccc(Cl)c(Cl)c1)(C(=O)O)C1C[C@@H]1C(=O)O (some centres undefined)
pIC50 [1]: 7.17

SMILES: NC(CCc1ccccc1)(C(=O)O)[C@H]1C[C@@H]1C(=O)O (some centres undefined)
pIC50 [1]: 6.49

SMILES: N[C@@](CCc1ccc(-c2ccccc2)cc1)(C(=O)O)C1C[C@@H]1C(=O)O (some centres undefined)
pIC50 [1]: 5.82

SMILES: COc1ccccc1CC[C@](N)(C(=O)O)C1C[C@@H]1C(=O)O (some centres undefined)
pIC50 [1]: 6.77

SMILES: COc1ccc(CC[C@](N)(C(=O)O)C2C[C@@H]2C(=O)O)cc1OC (some centres undefined)
pIC50 [1]: 6.34

SMILES: N[C@@](CCc1cc(F)cc(F)c1)(C(=O)O)C1C[C@@H]1C(=O)O (some centres undefined)
pIC50 [1]: 7.68

SMILES: N[C@@](CCc1ccc(C(=O)O)cc1)(C(=O)O)C1C[C@@H]1C(=O)O (some centres undefined)
pIC50 [1]: 6.43

SMILES: N[C@@H](C(=O)O)C1C[C@@H]1C(=O)O (some centres undefined)
pIC50 [1]: 6.33 | IC50 [4]: Agonist | IC50 [5]: Agonist
